pEC50: −log10 of the molar value. Active and inactive are the calls of the source. The rule behind the calls is not given here.
What was measured:
HL-60 [1] = test: Induction of apoptosis in human HL60 cells expressing BCRP; format: functional, cell-based
MUTU-I [2] = test: Induction of apoptosis in human MUTU-I cells assessed as activation of caspase 3 and 7 at 10 uM after 8 hrs by Apotox-Glo Triplex assay; format: functional, cell-based
Summary of the method: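 Cells were seeded at 10,000/well and treated at 10 µM for 8 h. Caspase-Glo reagent (Apotox-Glo Triplex) was added, followed by brief orbital shaking and 30 min at room temperature, then a luminescence read. Vinblastine 100 nM was the positive control, with a Student's t-test against vehicle.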

[3] = (§1) Antiproliferative activity against human DG75 cells after 72 hrs by Alamar blue assay; format: functional, cell-based; conditions: DG-75, 72 h
HL-60 [4] = test: Induction of apoptosis in human HL60 cells expressing p-glycoprotein; format: functional, cell-based
PBMC = test: Antiproliferative activity against human PBMC at 10 uM after 24 hrs by Alamar blue assay; format: cell-based
Summary of the method: (§2)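 Cells were treated with a single 10 µM dose for 24 h. PBMCs came from healthy-donor blood by Ficoll density separation and were kept in IMDM with 10% FBS. Viability was read by Alamar Blue fluorescence (590 nm, ex 544 nm) against untreated cells. Three independent experiments were run, with a Student's t-test against vehicle.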

MUTU-I [5] = test: (§3) Induction of apoptosis in human MUTU-I cells assessed as accumulation at pre-G1 phase at 10 uM after 24 hrs using propidium iodide staining by FACS analysis; format: functional
Summary of the method: (§4)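 Cells (7.5×10^5 per 5 mL) were treated, then washed in cold PBS and fixed overnight at 4 °C in 70% ethanol. They were stained with RNase A and propidium iodide for 30 min at 37 °C in the dark. Flow cytometry counted 10,000 gated cells, and the pre-G1 fraction was scored.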

HL-60 [6] = test: Induction of apoptosis in human HL60 cells; format: functional, cell-based
[7] = Antiproliferative activity against human MUTU-I cells after 24 hrs by Alamar blue assay; format: functional, cell-based
DG-75 [8] = test: as §1; format: functional, cell-based
[9] = as §3; format: functional; summary of the method: as §4
[10] = (§5) Antiproliferative activity against human MUTU-I cells at 10 uM after 24 hrs by Alamar blue assay; format: functional; summary of the method: as §2
[11] = Antiproliferative activity against human DG75 cells at 10 uM after 72 hrs by Alamar blue assay; format: functional, DG-75
MUTU-I [12] = test: as §5; format: functional; summary of the method: as §2
DG-75 [13] = test: Antiproliferative activity against human DG75 cells at 10 uM after 24 hrs by Alamar blue assay

Compound	pEC50 [3]	pEC50 [7]	further results
CCN(CC)C(=O)O/N=C/C12c3ccccc3C(CC1C#N)c1ccccc12 (stereo unspecified)	5.51	4.55	Activity (HL-60 [1]): inactive; Activity (MUTU-I [2]): inactive; Activity (HL-60 [4]): inactive; Activity (PBMC): Non-toxic; Activity (MUTU-I [5]): inactive; Activity (HL-60 [6]): inactive
CCOC(=O)/C=C/C12c3ccccc3C(CC1C#N)c1ccccc12 (stereo unspecified)	< 4.00	4.34	–
N#CC1CC2c3ccccc3C1(/C=N/O)c1ccccc12 (stereo unspecified)	< 4.00	4.69	–
N#CC1CC2c3ccccc3C1(COC(=O)c1ccccc1)c1ccccc12 (stereo unspecified)	< 4.00	4.61	–
C1=C(CN2CCCCC2)C2c3ccccc3C1c1ccccc12	4.99	4.50	–
O=C(O)C(Cc1ccc(O)cc1)NC(=O)C1CC2c3ccccc3C1c1ccccc12 (stereo unspecified)	–	< 4.00	–
CN(C(=O)C1CC2c3ccccc3C1(C=O)c1ccccc12)C1CCCCC1 (stereo unspecified)	< 4.00	4.39	Activity (HL-60 [1]): Active; Activity (HL-60 [4]): Active; Activity (HL-60 [6]): Active
CN(C)CC1CC2c3ccccc3C1c1ccccc12 (stereo unspecified)	< 4.00	< 4.00	–
CC(C)CC(NC(=O)C1CC2c3ccccc3C1c1ccccc12)C(=O)O (stereo unspecified)	–	< 4.00	–
CC(=O)O/N=C/C12c3ccccc3C(CC1C#N)c1ccccc12 (stereo unspecified)	< 4.00	4.46	–
CCOC(=O)C1C2c3ccccc3C(c3ccccc32)C1C(=O)OCC (stereo unspecified)	< 4.00	4.05	–
COC(=O)C(Cc1ccc(O)cc1)NC(=O)C1CC2c3ccccc3C1c1ccccc12 (stereo unspecified)	4.26	4.20	–
CC(=O)/C=C/c1c2ccccc2cc2ccccc12	5.12	4.66	–
O=C(/C=C/c1c2ccccc2cc2ccccc12)N1CCCC1	4.49	4.73	–
CCN(CC)CC1C2c3ccccc3C(c3ccccc32)C1CN(CC)CC (stereo unspecified)	4.29	4.19	–
CCOC(=O)CCC12c3ccccc3C(CC1C#N)c1ccccc12 (stereo unspecified)	< 4.00	4.53	–
N#C/C=C/c1c2ccccc2cc2ccccc12	< 4.00	4.67	–
CCOC(=O)C1=CC2c3ccccc3C1c1ccccc12	–	< 4.00	Activity (DG-75 [8]): inactive
CN(CC1CC2c3ccccc3C1c1ccccc12)C1CCCCC1 (stereo unspecified)	4.45	4.64	Activity (HL-60 [1]): inactive; Activity (HL-60 [4]): inactive; Activity (HL-60 [6]): inactive
CNC(=O)/C=C/C12c3ccccc3C(CC1C#N)c1ccccc12 (stereo unspecified)	< 4.00	< 4.00	–
O=C(O)C1CC2c3ccccc3C1c1ccccc12 (stereo unspecified)	–	< 4.00	–
CC(=O)OCC12c3ccccc3C(CC1C#N)c1ccccc12 (stereo unspecified)	< 4.00	4.89	–
O=[N+]([O-])/C=C/c1c2ccccc2cc2ccccc12	5.82	5.52	Activity (HL-60 [1]): Active; Activity (MUTU-I [2]): Active; Activity (HL-60 [4]): Active; Activity (PBMC): Toxic; Activity [9]: 31.43%; Activity (HL-60 [6]): Active
O=C(/C=C/c1c2ccccc2cc2ccccc12)N1CCCCC1	< 4.00	5.72	Activity (MUTU-I [2]): Active; Activity [9]: 15.44%
CNCC12c3ccccc3C(CC1C#N)c1ccccc12 (stereo unspecified)	< 4.00	< 4.00	–
COC(=O)C1=C(C(=O)OC)C2c3ccccc3C1c1ccccc12	–	< 4.00	Activity (DG-75 [8]): inactive
N#CC1CC2c3ccccc3C1(C=O)c1ccccc12 (stereo unspecified)	< 4.00	4.50	–

Compound	pEC50 [3]	pEC50 [7]	further results
CCOC(=O)/C=C/c1c2ccccc2cc2ccccc12	< 4.00	4.57	–
N#C/C=C/C12c3ccccc3C(CC1C#N)c1ccccc12 (stereo unspecified)	< 4.00	< 4.00	–
CCN(CC)C(=O)C1C2c3ccccc3C(c3ccccc32)C1C(=O)N(CC)CC (stereo unspecified)	–	< 4.00	–
N#CC1CC2c3ccccc3C1(CO)c1ccccc12 (stereo unspecified)	< 4.00	< 4.00	–
c1ccc2c(c1)C1CC(CN3CCCCC3)C2c2ccccc21 (stereo unspecified)	4.16	4.18	–
CN1CCN(C(=O)/C=C/c2c3ccccc3cc3ccccc23)CC1	4.21	5.12	Activity (HL-60 [1]): inactive; Activity (MUTU-I [2]): inactive; Activity (HL-60 [4]): inactive; Activity (PBMC): Non-toxic; Activity (MUTU-I [5]): inactive; Activity (HL-60 [6]): inactive
Clc1ccc(COC(Cn2ccnc2)c2ccc(Cl)cc2Cl)c(Cl)c1 (stereo unspecified) [MICONAZOLE]	–	–	Activity [10]: >90%; Activity [11]: >90%
CCOC(=O)N1CCN(C(=O)/C=C/c2c3ccccc3cc3ccccc23)CC1	4.94	5.27	Activity (HL-60 [1]): Active; Activity (MUTU-I [2]): Active; Activity (HL-60 [4]): Active; Activity (PBMC): Non-toxic; Activity [9]: 54.7%; Activity (MUTU-I [12]): Active; Activity (HL-60 [6]): Active; Activity (DG-75 [13]): Active
c1ccc(NCC2CC3c4ccccc4C2c2ccccc23)cc1 (stereo unspecified)	< 4.00	< 4.00	–
CNC(=O)CCC12c3ccccc3C(CC1C#N)c1ccccc12 (stereo unspecified)	< 4.00	< 4.00	–
CN(C)C(=O)/C=C/c1c2ccccc2cc2ccccc12	< 4.00	4.60	–
c1ccc2c(c1)C1CC(CN3CCOCC3)C2c2ccccc21 (stereo unspecified)	5.06	4.63	–
CN1CCN(C(=O)C2CC3c4ccccc4C2c2ccccc23)CC1 (stereo unspecified)	–	< 4.00	–
CCOC(=O)C1CC2c3ccccc3C1c1ccccc12 (stereo unspecified)	< 4.00	4.26	–
O=[N+]([O-])c1ccc(/C=C/c2c3ccccc3cc3ccccc23)cc1	< 4.00	5.06	–
CC[C@]1(O)C[C@@H]2CN(CCc3c([nH]c4ccccc34)[C@@](C(=O)OC)(c3cc4c(cc3OC)N(C)[C@H]3[C@@](O)(C(=O)OC)[C@H](OC(C)=O)[C@]5(CC)C=CCN6CC[C@]43[C@@H]65)C2)C1 [VINBLASTINE]	–	–	Activity (PBMC): Non-toxic; Activity [9]: 52.89%; Activity (MUTU-I [12]): Active; Activity (DG-75 [13]): Active
Cc1ccc(N2CCN(C(=O)/C=C/c3c4ccccc4cc4ccccc34)CC2)cc1	< 4.00	4.41	–
CCN(CC)C(=O)/C=C/c1c2ccccc2cc2ccccc12	5.03	4.67	–
CN(C)C(=O)C1C2c3ccccc3C(c3ccccc32)C1C(=O)N(C)C (stereo unspecified)	–	< 4.00	–
CNC(=O)/C=C/c1c2ccccc2cc2ccccc12	< 4.00	4.20	–
Clc1ccc(N2CCN(CC3CC4c5ccccc5C3c3ccccc34)CC2)cc1 (stereo unspecified)	< 4.00	< 4.00	–
COC(=O)C(CC(C)C)NC(=O)C1CC2c3ccccc3C1c1ccccc12 (stereo unspecified)	–	< 4.00	–
N#CC1CC2c3ccccc3C1(/C=N/OC(=O)c1ccccc1)c1ccccc12 (stereo unspecified)	4.02	4.09	–
CCNCC1CC2c3ccccc3C1c1ccccc12 (stereo unspecified)	< 4.00	< 4.00	–
CNC(C)/C=C/c1c2ccccc2cc2ccccc12 (stereo unspecified)	< 4.00	4.20	–
CN(CC1=CC2c3ccccc3C1c1ccccc12)C1CCCCC1	< 4.00	4.13	–
O=C(O)C1C2c3ccccc3C(c3ccccc32)C1C(=O)O (stereo unspecified)	–	< 4.00	–

Source: ChEMBL document CHEMBL3102711 (Eur J Med Chem, 2014)
